Bioassay records as filed in PubChem.
A selection: hits, their analogues and other compounds. The true share with any hit is near 3.9%.
TAAR1 agonist – human TAAR1 agonists, primary screen, Fluo-8 calcium fluorescence, CHO RD-HGA16 cells | 360,000 tested, 0.99% active | Trace amine-associated receptor 1 (Homo sapiens), Q96RJ0 | activation, % at 3 µM | vehicle wells 0%, saturating PEA agonist 100%;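 active = activation above the mean activation of all test compounds in the run plus 3 SD, cut at about 38% in these data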
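Repeats: no replicates (n 1) | Material: CHO-derived RD-HGA16 cells with stable Gα16 and human TAAR1 | Technique: Kinetic Fluo-8 calcium fluorescence | Schedule: 17-24 h seeding, 75 min 37 °C dye, 30 min RT | Evaluation: % activation from peak over basal fluorescence ratio, DMSO-to-PEA scaled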
OX1R antag-1 – antagonists of human orexin 1 receptor (OX1R) | inhibition, % at 6.6 µM | AID 485270, 2010 | Orexin/Hypocretin receptor type 1 (Homo sapiens), O43613 | OX1R-expressing cells, FRET antagonist read-out | 330,000 tested, 1.8% active; in the data active = inhibition mostly above about 38%, no sharp cut-off; inactive = mostly below about 40%;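 note: 0% = agonist challenge alone and 100% = reference antagonist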
Target sequence (O43613 whole entry, looked up): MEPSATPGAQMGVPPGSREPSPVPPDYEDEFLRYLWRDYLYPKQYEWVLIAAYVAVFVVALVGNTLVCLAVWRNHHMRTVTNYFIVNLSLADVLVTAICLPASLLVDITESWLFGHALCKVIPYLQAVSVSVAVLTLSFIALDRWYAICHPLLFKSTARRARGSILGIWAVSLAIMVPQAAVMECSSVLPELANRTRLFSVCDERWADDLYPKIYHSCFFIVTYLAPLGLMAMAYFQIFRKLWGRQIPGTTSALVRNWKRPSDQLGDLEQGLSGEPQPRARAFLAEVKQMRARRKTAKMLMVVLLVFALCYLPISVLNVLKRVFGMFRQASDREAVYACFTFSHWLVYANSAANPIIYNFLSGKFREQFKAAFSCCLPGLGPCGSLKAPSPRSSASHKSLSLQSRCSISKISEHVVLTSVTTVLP
TAAR1 antag – human TAAR1 antagonists, primary screen, Fluo-8 calcium fluorescence, CHO RD-HGA16 cells | antagonist | 360,000 tested, 1.5% active | inhibition, % at 3 µM;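 active = inhibition above a per-plate cutoff, the mean inhibition of test compounds on that plate plus 3 SD, cut at about 49% in these data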;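 note: 0% = DMSO plus EC80 beta-PEA response and 100% = DMSO alone without agonist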
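Material: CHO RD-HGA16 cells bearing hTAAR1; compound dosing: one-point dosing, 3 µM nominal final; schedule: dye loading 75 min at 37 °C, then 30 min room temperature; measured by: calcium fluorescence with Fluo-8; control set: vehicle and agonist controls; replication: n of 1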
OX1R antag-2 – OX1R (HCRTR1) antagonists, primary screen, fluorescence, CHO/OX1R cells, Fluo-8 calcium, orexin A; Orexin/Hypocretin receptor type 1 (Homo sapiens), O43613; Fluo-8 calcium fluorescence; inhibition, % at 5 µM; 330,000 tested, 0.43% active; AID 434989, 2010;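 active = inhibition above its plate's threshold, mean inhibition of all tested compounds on the plate plus 3 SD, cut at about 37% in these data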;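 note: 0% = orexin A challenge wells and 100% = SB-334867-A antagonist wells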
CHO parental Ca – ATP-evoked calcium signal inhibitors, parental CHO, primary screen, counter-screen for OX1R antagonist project, cell-based, fluorescence, Fluo-8 calcium dye; parental CHO-K1, ATP-induced calcium, Fluo-8 fluorescence; inhibition, % at 5.6 µM; 330,000 tested, 0.63% active; AID 463079, 2010;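 active = inhibition above that plate's mean sample inhibition plus 3 SD, cut at about 26% in these data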;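 note: 0% = ATP-challenged DMSO wells and 100% = DMSO wells without ATP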
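Test system: parental CHO cells; detection: calcium-sensitive Fluo-8 fluorescence; evaluation: percent inhibition of calcium signal; also added: ATP as calcium-mobilizing challenge; repeats: one well per compound; control set: ATP-challenged DMSO wells low, unchallenged DMSO wells high; compound: single nominal dose of 5.6 µM per compound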
Starred values were filed as active, the others as inactive.

For O=[N+]([O-])c1ccc(-c2nc(-c3ccncc3)no2)cc1 the results were TAAR1 agonist 2, OX1R antag-1 64*, TAAR1 antag -16, OX1R antag-2 -4 and CHO parental Ca -18.
CC1CC(C)(C)N2C(=O)C3(Nc4ccccc4S3)c3cccc1c32 (stereo not given) was read as OX1R antag-1 8, OX1R antag-2 -23 and CHO parental Ca -16.
`Cc1cc(-c2ccc(C(C)C)c(S(=O)(=O)N3CC(=O)Nc4ccccc43)c2)on1` gave TAAR1 agonist 0, OX1R antag-1 39*, TAAR1 antag -19, OX1R antag-2 -2 and CHO parental Ca -8.
COc1ccccc1-c1c(-c2ccc(OCC(=O)NN)cc2O)n[nH]c1C(F)(F)F was read as TAAR1 agonist 7, OX1R antag-1 -1, TAAR1 antag -20, OX1R antag-2 -14 and CHO parental Ca -24.
`Oc1c(Br)cc(/C=N/NC(=S)NCc2ccco2)cc1Br` gave TAAR1 agonist 4, OX1R antag-1 37*, TAAR1 antag -21, OX1R antag-2 -2 and CHO parental Ca -5.
CCOC(=O)c1cc2c(C)n(-c3ccc(OCC)cc3)c(C)c2ccc1=O was read as TAAR1 agonist 1, OX1R antag-1 26, TAAR1 antag -5, OX1R antag-2 -32 and CHO parental Ca -13.
Screening O=C(CN1CCC(n2nnc3cc(F)ccc32)CC1)NCc1ccco1 returned TAAR1 agonist 3, OX1R antag-1 11, TAAR1 antag -1, OX1R antag-2 -23 and CHO parental Ca -13.
Screening CCCCc1c(-c2ccccc2OC)ncn1Cc1ccccc1C returned TAAR1 agonist 4 and TAAR1 antag 16.
`NC(=O)c1ccc(SCC(=O)OCC(=O)N2CCN(C(=O)c3ccco3)CC2)c([N+](=O)[O-])c1` gave TAAR1 agonist 0, OX1R antag-1 58*, TAAR1 antag -18, OX1R antag-2 -8 and CHO parental Ca -8.
Cn1c(N)c(C(=O)COC(=O)c2ccccc2C(=O)c2ccccc2)c(=O)n(C)c1=O was read as TAAR1 agonist 1, OX1R antag-1 4, TAAR1 antag -3, OX1R antag-2 -8 and CHO parental Ca -10.
`O=[N+]([O-])c1ccc(CN2[C@H](COCc3ccccc3)C=CS2(=O)=O)cc1` gave TAAR1 agonist 1 and TAAR1 antag 1.
Screening CC(=O)c1cccc(OCc2cc(C(=O)N(C)Cc3cnccn3)no2)c1 returned TAAR1 agonist 2, OX1R antag-1 1, TAAR1 antag -1, OX1R antag-2 -22 and CHO parental Ca -13.
`COc1nc2c(C)cccc2cc1-c1noc(-c2ccco2)n1` gave TAAR1 agonist 2, OX1R antag-1 2, TAAR1 antag -13, OX1R antag-2 -12 and CHO parental Ca 0.
`CCN(CC)c1ccc(/C=c2\sc3nc4ccccc4n3c2=O)c(O)c1` gave TAAR1 agonist 17 and TAAR1 antag 64*.
Screening O=C(Cc1cccs1)N=Nc1c(O)[nH]c2ccccc12 returned TAAR1 agonist 6, OX1R antag-1 17, TAAR1 antag -12, OX1R antag-2 -14 and CHO parental Ca -10.
For CC(C)C[C@H](NS(=O)(=O)c1ccc(F)cc1F)C(=O)N1CCC[C@H]1C(=O)NCc1ccccc1 the results were TAAR1 agonist 0 and TAAR1 antag 1.
`CO[C@@H]1CN(C)C(=O)c2cc(NS(=O)(=O)c3ccc(C)cc3)ccc2OC[C@H](C)N(Cc2nccs2)C[C@H]1C` gave TAAR1 agonist 2 and TAAR1 antag -27.
Screening COc1cc(Nc2ccc(C(=O)O)cc2[N+](=O)[O-])cc(OC)c1 returned TAAR1 agonist 2, OX1R antag-1 54*, TAAR1 antag 0, OX1R antag-2 -7 and CHO parental Ca -3.
COc1ccc(OC)c(CN(CC(F)(F)F)S(=O)(=O)c2ccccc2Br)c1 was read as TAAR1 agonist 1 and TAAR1 antag -1.
Screening CCOC(=O)C1=CC[C@@H](c2ccccc2)N(S(=O)(=O)c2ccc(C)cc2)[C@H]1C=C(C)C returned TAAR1 agonist 0 and TAAR1 antag 1.
CC1(C(=O)Nc2ccc(Cl)c(Cl)c2)CCN1C(=O)C1CCCCC1 (stereo not given) was read as TAAR1 agonist -1 and TAAR1 antag -40.
`CCCCNC(=O)C1C(c2ccc(C(F)(F)F)cc2)=Nc2ccccc2N1C(=O)c1cccc2ccccc12` (stereo not given) gave TAAR1 agonist 0 and TAAR1 antag -11.
CC1Cc2ccccc2N1C(=O)C1CCCCN1S(=O)(=O)c1ccccc1 (stereo not given) was read as TAAR1 agonist 3, OX1R antag-1 49*, TAAR1 antag 5, OX1R antag-2 5 and CHO parental Ca -10.
`N=c1c(C(=O)NCC2CCCO2)cc2c(=O)n3ccccc3nc2n1Cc1ccccc1` (stereo not given) gave TAAR1 agonist 0, OX1R antag-1 51*, TAAR1 antag -14, OX1R antag-2 -3 and CHO parental Ca -18.
`O=C1C=C(c2ccc(OC(F)(F)F)cc2)C[C@@H](c2ccc(Cl)cc2)C1` gave TAAR1 agonist 5, OX1R antag-1 4, TAAR1 antag 11, OX1R antag-2 -18 and CHO parental Ca -24.
CCOC(=O)C1CCCN(c2cc(NCCCO)c([N+](=O)[O-])c3nonc23)C1 (stereo not given) was read as TAAR1 agonist 6, OX1R antag-1 73*, TAAR1 antag -17, OX1R antag-2 -30 and CHO parental Ca -6.
`Cc1nnsc1C(=O)NC1CCCc2c1cnn2-c1ccc(C(C)(C)C)cc1` (stereo not given) gave TAAR1 agonist -1, OX1R antag-1 28, TAAR1 antag 16, OX1R antag-2 12 and CHO parental Ca 41*.
O=C(Nc1ccc(OC(F)(F)C(F)F)c(NC(=O)c2ccc(F)cc2)c1)c1ccc(F)cc1 was read as TAAR1 agonist 8, OX1R antag-1 65*, TAAR1 antag 32, OX1R antag-2 28 and CHO parental Ca 7.
Cc1ccc(NS(=O)(=O)c2ccc(C(=O)NCC3CCCO3)cc2)cc1 (stereo not given) was read as TAAR1 agonist 40*, OX1R antag-1 29, TAAR1 antag -19, OX1R antag-2 -8 and CHO parental Ca -4.
COc1ccccc1N1CCN(S(=O)(=O)c2ccc(F)cc2)CC1 was read as TAAR1 agonist 38*, OX1R antag-1 -1, TAAR1 antag 3, OX1R antag-2 -13 and CHO parental Ca -5.
COc1ccc(C(C)=O)cc1CSc1ccc(S(=O)(=O)N2CCCCC2)cn1 was read as TAAR1 agonist 10, OX1R antag-1 15, TAAR1 antag 18, OX1R antag-2 -10 and CHO parental Ca -19.
Screening CCn1c(SCc2nc3ccccc3c(=O)[nH]2)nnc1-c1cccnc1 returned TAAR1 agonist 8, OX1R antag-1 -3, TAAR1 antag 2, OX1R antag-2 -3 and CHO parental Ca -1.
